Source: article PMC8942385 (Medicinal chemistry research : an international journal for …, 2021)
“Also recorded” adds a separate entry of the source. Read-outs that look alike come from different tables or passages of the source.

What was measured:
[1] = target: T1, h5-HT7A (Homo sapiens, UniProt P34969); assay: HEK-5-HT7A / cAMP functional assay; type: cell-based; details: agonist mode
[2] = target: T2, 5-HT7R (Homo sapiens, UniProt P34969); assay: GPCR Tango assay, β-arrestin recruitment; type: cell-based
[3] = target: T3, 5-HT1AR (Homo sapiens, UniProt P08908); details: read-out: Binding affinity constant Ki, 5-HT1AR; cited from earlier work
T3 sequence (P08908 1-422): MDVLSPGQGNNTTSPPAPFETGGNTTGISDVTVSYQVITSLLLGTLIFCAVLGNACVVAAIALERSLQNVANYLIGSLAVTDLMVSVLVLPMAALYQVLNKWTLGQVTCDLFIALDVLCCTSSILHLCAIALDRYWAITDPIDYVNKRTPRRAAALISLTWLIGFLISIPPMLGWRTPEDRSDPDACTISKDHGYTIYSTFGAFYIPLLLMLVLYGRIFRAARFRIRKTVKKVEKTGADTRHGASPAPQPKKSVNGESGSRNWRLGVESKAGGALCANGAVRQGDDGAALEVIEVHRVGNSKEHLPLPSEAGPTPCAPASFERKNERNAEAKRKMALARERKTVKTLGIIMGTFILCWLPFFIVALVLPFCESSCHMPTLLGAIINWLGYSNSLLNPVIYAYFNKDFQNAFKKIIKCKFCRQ

[4] = target: T2, 5-HT7R; details: read-out: Binding affinity constant Ki, 5-HT7R; Table 1; cited from earlier work
[5] = target: T3, 5-HT1AR; assay: PDSP radioligand binding, 5-HT1AR; details: [3H]8-OH-DPAT
Summary of the method: (§1)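 Radioligand competition binding run by NIMH-PDSP. Radioligands: [3H]8-OH-DPAT (5-HT1AR), [3H]Ketanserin (5-HT2AR), [3H]LSD (5-HT2BR), [3H]SCH23390 (D1R, D5R), [3H]N-Methylspiperone (D2R, D3R, D4R). […] Ki given as mean ± SEM of at least 3 independent assays, each in triplicate.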

[6] = target: T4, 5-HT2CR (Homo sapiens, UniProt P28335); assay: PDSP radioligand binding, 5-HT2CR
T4 sequence (P28335 33-458): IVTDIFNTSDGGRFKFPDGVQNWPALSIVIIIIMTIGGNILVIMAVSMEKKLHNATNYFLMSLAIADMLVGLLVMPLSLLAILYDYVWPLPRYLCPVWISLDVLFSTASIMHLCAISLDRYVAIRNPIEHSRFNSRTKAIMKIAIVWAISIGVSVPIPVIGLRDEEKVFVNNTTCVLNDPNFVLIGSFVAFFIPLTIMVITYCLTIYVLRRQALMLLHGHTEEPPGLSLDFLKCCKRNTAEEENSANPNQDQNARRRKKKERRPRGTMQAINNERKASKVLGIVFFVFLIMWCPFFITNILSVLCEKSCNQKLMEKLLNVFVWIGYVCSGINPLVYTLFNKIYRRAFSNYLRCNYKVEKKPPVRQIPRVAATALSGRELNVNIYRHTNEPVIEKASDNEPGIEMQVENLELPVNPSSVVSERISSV

[7] = target: T2, 5-HT7R; assay: PDSP radioligand binding, 5-HT7R
[8] = target: T5, SERT (Homo sapiens, UniProt P31645); assay: PDSP radioligand binding, SERT; details: for Binding, SERT: inhibition threshold class: [3H]Citalopram, 10 μM concentration
[9] = target: D1R (Homo sapiens, UniProt P21728); assay: PDSP radioligand binding, D1; details: for inhibition at 10 µM: read-out: Binding, D1: inhibition threshold class
Summary of the method: as §1

[10] = target: D2R (Homo sapiens, UniProt P14416); assay: PDSP radioligand binding, D2
Summary of the method: as §1

[11] = target: D3R (Homo sapiens, UniProt P35462); assay: PDSP radioligand binding, D3; details: for Ki: Binding affinity constant Ki, D3, [3H]N-Methylspiperone
Summary of the method: as §1

[12] = target: T6, D4R (Homo sapiens, UniProt P21917); assay: PDSP radioligand binding, D4
T6 sequence (P21917 1-419): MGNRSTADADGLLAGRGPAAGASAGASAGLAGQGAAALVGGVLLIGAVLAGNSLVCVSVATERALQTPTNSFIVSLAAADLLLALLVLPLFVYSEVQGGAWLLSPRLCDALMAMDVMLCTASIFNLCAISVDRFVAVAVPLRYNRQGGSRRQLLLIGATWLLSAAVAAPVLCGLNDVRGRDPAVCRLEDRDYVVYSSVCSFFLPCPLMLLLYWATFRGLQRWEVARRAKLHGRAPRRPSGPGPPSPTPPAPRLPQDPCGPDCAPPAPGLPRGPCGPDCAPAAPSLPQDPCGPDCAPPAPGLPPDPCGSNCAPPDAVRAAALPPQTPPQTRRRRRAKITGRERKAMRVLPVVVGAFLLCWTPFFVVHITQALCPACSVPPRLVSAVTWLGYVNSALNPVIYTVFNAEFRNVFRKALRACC
Summary of the method: as §1

[13] = target: D5R (Homo sapiens, UniProt P21918); assay: PDSP radioligand binding, D5; details: for inhibition at 10 µM: read-out: Binding, D5: inhibition threshold class
Summary of the method: as §1

[14] = target: NET (Homo sapiens, UniProt P23975); assay: PDSP radioligand binding, NET; details: for Binding, NET: inhibition threshold class: [3H]Nisoxetine, 10 μM concentration
[15] = target: DAT (Homo sapiens, UniProt Q01959); assay: PDSP radioligand binding, DAT; details: for Binding, DAT: inhibition threshold class: [3H]WIN35428, 10 μM concentration
[16] = target: T1, h5-HT7A; details: cited from earlier work
[17] = target: T2, 5-HT7R; details: cited from earlier work
[18] = target: 5-HT2AR (Homo sapiens, UniProt P28223); assay: PDSP radioligand binding, 5-HT2AR; details: [3H]Ketanserin
Summary of the method: as §1

[19] = target: 5-HT2BR (Homo sapiens, UniProt P41595); assay: PDSP radioligand binding, 5-HT2BR; details: [3H]LSD
Summary of the method: as §1

[20] = Configurational stability of separated enantiomers; type: physicochemical; details: after chiral HPLC separation
[21] = target: T5, SERT; details: 10 μM concentration; cited from earlier work
[22] = Binding affinity constant Ki, 5-HT1AR
[23] = mean ± SEM, min 3 assays in triplicate
[24] = [3H]SCH23390, 10 μM concentration

T1 sequence (P34969 1-445 isoform P34969-2): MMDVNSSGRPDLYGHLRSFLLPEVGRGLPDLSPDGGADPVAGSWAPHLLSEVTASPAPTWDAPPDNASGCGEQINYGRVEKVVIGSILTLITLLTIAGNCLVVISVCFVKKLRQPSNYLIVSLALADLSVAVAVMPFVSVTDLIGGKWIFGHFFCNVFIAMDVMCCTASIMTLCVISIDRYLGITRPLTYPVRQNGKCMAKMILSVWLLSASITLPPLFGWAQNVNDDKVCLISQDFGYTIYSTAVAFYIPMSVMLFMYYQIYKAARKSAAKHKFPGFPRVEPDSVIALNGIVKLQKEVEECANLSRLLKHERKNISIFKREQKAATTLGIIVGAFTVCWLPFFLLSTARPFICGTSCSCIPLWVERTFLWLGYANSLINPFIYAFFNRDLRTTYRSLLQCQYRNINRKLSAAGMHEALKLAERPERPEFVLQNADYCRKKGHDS
Chain of D2R (P14416 whole entry): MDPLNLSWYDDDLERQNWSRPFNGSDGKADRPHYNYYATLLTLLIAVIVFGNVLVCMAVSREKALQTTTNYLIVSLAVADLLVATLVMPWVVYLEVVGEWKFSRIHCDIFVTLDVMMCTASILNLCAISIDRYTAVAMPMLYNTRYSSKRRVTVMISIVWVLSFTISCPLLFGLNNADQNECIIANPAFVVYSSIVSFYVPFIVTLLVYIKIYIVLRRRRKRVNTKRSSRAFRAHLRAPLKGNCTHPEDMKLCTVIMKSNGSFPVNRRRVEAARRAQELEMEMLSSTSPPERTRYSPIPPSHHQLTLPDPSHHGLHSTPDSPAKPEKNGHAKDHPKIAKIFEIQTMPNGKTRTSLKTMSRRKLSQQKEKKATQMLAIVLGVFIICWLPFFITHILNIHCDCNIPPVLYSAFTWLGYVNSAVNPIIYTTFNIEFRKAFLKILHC
Chain of 5-HT2AR (P28223 whole entry): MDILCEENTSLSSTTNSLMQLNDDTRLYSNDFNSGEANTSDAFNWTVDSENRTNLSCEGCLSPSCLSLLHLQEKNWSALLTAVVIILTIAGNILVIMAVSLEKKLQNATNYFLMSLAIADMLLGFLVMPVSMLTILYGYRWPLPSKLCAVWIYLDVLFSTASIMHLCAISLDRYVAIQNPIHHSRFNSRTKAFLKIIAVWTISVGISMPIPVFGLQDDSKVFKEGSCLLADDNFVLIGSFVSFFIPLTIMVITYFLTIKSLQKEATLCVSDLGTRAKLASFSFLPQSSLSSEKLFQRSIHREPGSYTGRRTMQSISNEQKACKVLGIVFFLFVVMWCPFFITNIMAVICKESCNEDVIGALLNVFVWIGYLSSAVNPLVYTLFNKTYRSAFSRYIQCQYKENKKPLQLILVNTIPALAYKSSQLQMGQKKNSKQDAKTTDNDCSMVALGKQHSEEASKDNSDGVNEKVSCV
Chain of D5R (P21918 whole entry): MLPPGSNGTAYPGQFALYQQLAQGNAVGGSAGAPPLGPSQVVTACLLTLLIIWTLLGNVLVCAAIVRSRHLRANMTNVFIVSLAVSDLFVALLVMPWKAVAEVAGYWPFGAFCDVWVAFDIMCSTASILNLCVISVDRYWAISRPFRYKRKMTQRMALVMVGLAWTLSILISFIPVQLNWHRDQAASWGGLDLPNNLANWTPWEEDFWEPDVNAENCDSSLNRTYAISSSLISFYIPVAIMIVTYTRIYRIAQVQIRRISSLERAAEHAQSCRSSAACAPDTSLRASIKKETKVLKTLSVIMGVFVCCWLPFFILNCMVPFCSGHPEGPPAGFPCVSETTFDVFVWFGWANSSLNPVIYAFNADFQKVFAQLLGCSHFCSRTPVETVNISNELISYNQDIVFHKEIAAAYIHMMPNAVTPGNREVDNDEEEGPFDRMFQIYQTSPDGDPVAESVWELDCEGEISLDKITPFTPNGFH
Chain of D3R (P35462 whole entry): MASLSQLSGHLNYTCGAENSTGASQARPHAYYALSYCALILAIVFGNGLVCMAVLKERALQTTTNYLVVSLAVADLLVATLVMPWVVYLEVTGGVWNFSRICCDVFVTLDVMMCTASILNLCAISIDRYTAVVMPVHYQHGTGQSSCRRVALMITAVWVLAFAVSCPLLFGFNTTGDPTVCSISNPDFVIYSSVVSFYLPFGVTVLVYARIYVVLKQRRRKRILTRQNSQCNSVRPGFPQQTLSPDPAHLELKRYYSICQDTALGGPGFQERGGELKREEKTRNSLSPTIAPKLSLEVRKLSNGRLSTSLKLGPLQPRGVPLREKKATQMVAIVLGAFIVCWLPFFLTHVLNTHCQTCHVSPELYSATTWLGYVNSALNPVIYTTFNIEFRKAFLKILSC
Chain of 5-HT2BR (P41595 whole entry): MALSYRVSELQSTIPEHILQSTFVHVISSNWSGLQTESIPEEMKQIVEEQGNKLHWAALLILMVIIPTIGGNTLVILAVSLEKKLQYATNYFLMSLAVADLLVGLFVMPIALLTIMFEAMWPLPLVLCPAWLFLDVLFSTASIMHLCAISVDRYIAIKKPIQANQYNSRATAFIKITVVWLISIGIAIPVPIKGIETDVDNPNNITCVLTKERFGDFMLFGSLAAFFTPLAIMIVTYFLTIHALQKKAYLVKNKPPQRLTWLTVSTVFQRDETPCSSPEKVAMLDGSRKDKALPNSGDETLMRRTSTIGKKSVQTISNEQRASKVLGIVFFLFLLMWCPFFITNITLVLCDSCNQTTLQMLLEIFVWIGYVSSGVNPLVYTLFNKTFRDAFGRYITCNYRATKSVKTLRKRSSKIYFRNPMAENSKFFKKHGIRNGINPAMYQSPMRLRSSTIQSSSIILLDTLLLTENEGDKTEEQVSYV
Chain of DAT (Q01959 whole entry, species assumed): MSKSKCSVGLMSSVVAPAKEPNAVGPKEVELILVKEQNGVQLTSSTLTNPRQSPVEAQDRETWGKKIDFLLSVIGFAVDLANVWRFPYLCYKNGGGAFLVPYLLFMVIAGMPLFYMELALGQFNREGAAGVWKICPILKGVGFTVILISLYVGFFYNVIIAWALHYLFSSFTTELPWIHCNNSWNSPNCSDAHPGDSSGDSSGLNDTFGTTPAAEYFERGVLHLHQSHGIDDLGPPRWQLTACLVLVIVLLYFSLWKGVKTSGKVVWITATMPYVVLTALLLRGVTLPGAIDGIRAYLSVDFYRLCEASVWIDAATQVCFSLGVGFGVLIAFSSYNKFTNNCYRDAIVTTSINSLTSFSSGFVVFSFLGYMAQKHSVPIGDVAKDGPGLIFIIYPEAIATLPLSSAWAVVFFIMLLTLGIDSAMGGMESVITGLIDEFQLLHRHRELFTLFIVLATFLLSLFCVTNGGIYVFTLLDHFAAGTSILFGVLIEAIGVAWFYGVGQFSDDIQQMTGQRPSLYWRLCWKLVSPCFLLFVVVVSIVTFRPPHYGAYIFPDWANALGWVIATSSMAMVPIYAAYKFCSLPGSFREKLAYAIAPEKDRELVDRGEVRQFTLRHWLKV
T2 sequence (P34969 whole entry): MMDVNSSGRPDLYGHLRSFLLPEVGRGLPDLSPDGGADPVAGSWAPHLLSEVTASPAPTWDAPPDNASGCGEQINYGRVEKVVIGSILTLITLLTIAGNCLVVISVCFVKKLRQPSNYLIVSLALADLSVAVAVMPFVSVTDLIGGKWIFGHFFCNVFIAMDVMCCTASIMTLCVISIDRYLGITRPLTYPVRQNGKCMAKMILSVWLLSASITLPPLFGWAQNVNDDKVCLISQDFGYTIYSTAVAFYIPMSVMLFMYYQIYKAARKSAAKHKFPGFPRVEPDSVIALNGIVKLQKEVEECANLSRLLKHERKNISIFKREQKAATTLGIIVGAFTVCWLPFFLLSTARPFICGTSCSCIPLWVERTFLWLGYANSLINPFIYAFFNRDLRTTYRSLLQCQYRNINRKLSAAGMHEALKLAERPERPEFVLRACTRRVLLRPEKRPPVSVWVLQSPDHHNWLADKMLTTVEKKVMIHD
Chain of D1R (P21728 whole entry): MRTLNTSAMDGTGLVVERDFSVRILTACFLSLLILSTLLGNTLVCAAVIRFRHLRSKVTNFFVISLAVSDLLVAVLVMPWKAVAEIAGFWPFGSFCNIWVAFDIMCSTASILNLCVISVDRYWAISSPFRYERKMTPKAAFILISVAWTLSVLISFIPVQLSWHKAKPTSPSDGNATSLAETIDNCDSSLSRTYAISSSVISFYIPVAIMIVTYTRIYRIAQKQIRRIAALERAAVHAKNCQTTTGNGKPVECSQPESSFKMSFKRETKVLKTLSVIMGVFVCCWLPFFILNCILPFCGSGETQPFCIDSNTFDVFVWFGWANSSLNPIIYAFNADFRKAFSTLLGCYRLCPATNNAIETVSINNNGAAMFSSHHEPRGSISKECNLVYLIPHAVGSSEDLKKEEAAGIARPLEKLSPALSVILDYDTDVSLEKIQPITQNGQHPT
T5 sequence (P31645 whole entry, species assumed): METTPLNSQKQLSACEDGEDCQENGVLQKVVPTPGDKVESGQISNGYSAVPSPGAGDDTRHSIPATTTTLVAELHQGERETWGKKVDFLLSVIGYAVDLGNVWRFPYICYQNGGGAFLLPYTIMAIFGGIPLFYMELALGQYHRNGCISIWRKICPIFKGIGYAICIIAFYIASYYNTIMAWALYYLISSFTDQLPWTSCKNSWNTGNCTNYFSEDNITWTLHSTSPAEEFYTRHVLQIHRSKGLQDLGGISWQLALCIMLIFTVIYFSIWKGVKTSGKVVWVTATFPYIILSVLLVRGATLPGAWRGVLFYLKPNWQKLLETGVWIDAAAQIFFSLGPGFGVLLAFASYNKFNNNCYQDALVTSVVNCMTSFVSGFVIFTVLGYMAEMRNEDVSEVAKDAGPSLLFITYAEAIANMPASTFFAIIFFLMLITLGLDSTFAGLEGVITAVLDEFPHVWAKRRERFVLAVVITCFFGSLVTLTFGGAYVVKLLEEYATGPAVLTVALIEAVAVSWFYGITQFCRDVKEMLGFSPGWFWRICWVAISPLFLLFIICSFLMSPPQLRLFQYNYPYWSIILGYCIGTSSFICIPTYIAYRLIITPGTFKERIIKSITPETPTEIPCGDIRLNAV

## NCCc1c[nH]c2ccc(O)cc12 [Compound 5-HT, Serotonin, reference compound]
[1]
  cAMP Hill: 1.0±0.1
[2]; agonist mode, Tango
  β-arrestin Hill: 3.4±0.4

## Cc1nn(C)c(C)c1-c1cccc2c1CC[C@H](N(C)C)C2 [AS-19]
[3]
  Ki: 89.7 nM
[4]
  Ki: 0.6 nM

## CCOC(=O)C1(CCN2CCc3ccccc3C2)Cc2cc(Cl)ccc2C1=O (stereo not drawn) [Compound 3, ethyl 5-chloro-2-(2-(3,4-dihydroisoquinolin-2(1H)-yl)ethyl)-1-oxo-2,3-dihydro-1H-indene-2-carboxylate]
[5]; [22]
  Ki: 52 nM
[6]
  Ki: 885 nM
[7]
  Ki: 3.39 nM
[8]
  Binding, SERT: inhibition threshold class: MT (Missed threshold of 50% inhibition at 10 μM concentration)
[9]
  inhibition at 10 µM: < 50%
[10]
  Ki: 747 nM
[11]
  Ki: 134 nM
[12]; read-out: Binding, D4: inhibition threshold class
  inhibition at 10 µM: < 50%
[13]
  inhibition at 10 µM: < 50%
[14]
  Binding, NET: inhibition threshold class: MT (Missed threshold of 50% inhibition at 10 μM concentration)
[15]
  Binding, DAT: inhibition threshold class: MT (Missed threshold of 50% inhibition at 10 μM concentration)

## Clc1ccc(-c2n[nH]c3c2CCNCC3)cc1 [Compound 7, 3-(4-chlorophenyl)-1,4,5,6,7,8-hexahydropyrazolo[3,4-d]azepine]
[3]
  Ki: > 10000 nM
[16]
  cAMP Emax %: 94.7%
  cAMP pEC50: 5.1±0.1
[16]; read-out: cAMP EC50
  EC50: 7.79 µM
[17]
  β-arrestin Emax %: 62.7%
  β-arrestin pEC50: 6.8±0.2

## CC1(CCN2CCc3ccccc3C2)Cc2cc(Cl)ccc2C1=O (stereo not drawn) [Compound 2, 5-chloro-2-(2-(3,4-dihydroisoquinolin-2(1H)-yl)ethyl)-2-methyl-2,3-dihydro-1H-inden-1-one]
[5]; [22]
  Ki: 1720 nM
[18]; Binding affinity constant Ki, 5-HT2AR
  Ki: 904 nM
[19]; Binding affinity constant Ki, 5-HT2BR
  Ki: 174 nM
[6]; Binding affinity constant Ki, 5-HT2CR, [3H]Mesulergine
  Ki: 1740 nM
[7]
  Fold higher affinity at the 5-HT7R than clozapine: 2 fold
  Fold lower affinity at the 5-HT7R than AS 19: about 4 fold
  Ki: 2.24 nM
[8]; read-out: Binding, SERT: inhibition threshold class
  inhibition at 10 µM: < 50%
[9]
  inhibition at 10 µM: < 50%
[10]
  Ki: 1230 nM
[11]
  Ki: 185 nM
[12]; Binding affinity constant Ki, D4, [3H]N-Methylspiperone
  Ki: 1220 nM
[13]
  inhibition at 10 µM: < 50%
[14]; read-out: Binding, NET: inhibition threshold class
  inhibition at 10 µM: < 50%
[15]; read-out: Binding, DAT: inhibition threshold class
  inhibition at 10 µM: < 50%

## CC1(CCN2CCc3ccccc3C2)Cc2cc(Cl)ccc2C1=O (single isomer, unassigned; (-)) [Compound 2a, (−)-5-chloro-2-(2-(3,4-dihydroisoquinolin-2(1H)-yl)ethyl)-2-methyl-2,3-dihydro-1H-inden-1-one]
[5]; [23]
  Binding affinity constant pKi ± SEM, 5-HT1AR: 7.06±0.07
[5]; read-out: Binding affinity constant Ki, 5-HT1AR
  Ki: 86.3 nM
[18]; [23]
  Binding affinity constant pKi ± SEM, 5-HT2AR: 6.08 ± 0.06
[18]; read-out: Binding affinity constant Ki, 5-HT2AR
  Ki: 834 nM
[19]; [23]
  Binding affinity constant pKi ± SEM, 5-HT2BR: 6.48 ± 0.04
[19]; read-out: Binding affinity constant Ki, 5-HT2BR
  Ki: 329 nM
[6]; 10 μM concentration
  Binding, 5-HT2CR: inhibition threshold class: MT (Missed threshold of 50% inhibition at 10 μM concentration)
[7]
  Selectivity for 5-HT7R over 5-HT1AR: ~72 fold
[7]; Table 1, [3H]LSD, mean ± SEM, min 3 assays in triplicate
  Binding affinity constant pKi ± SEM, 5-HT7R: 8.94 ± 0.06
[7]; Table 3
  5-HT7 Receptor Binding pKi: 8.7 ± 0.1
[7]; read-out: 5-HT7 Receptor Binding Ki, Table 3
  Ki: 2.4 nM
[7]; read-out: Binding affinity constant Ki, 5-HT7R, Table 1, [3H]LSD
  Ki: 1.2 nM
[8]
  Binding, SERT: inhibition threshold class: MT (Missed threshold of 50% inhibition at 10 μM concentration)
[9]; [24]
  Binding, D1: inhibition threshold class: MT (Missed threshold of 50% inhibition at 10 μM concentration)
[10]; 10 μM concentration
  Binding, D2: inhibition threshold class: MT (Missed threshold of 50% inhibition at 10 μM concentration)
[11]; 10 μM concentration
  Binding, D3: inhibition threshold class: MT (Missed threshold of 50% inhibition at 10 μM concentration)
[12]; [3H]N-Methylspiperone, mean ± SEM, min 3 assays in triplicate
  Binding affinity constant pKi ± SEM, D4: 6.34 ± 0.07
[12]; read-out: Binding affinity constant Ki, D4, [3H]N-Methylspiperone
  Ki: 457 nM
[13]; [24]
  Binding, D5: inhibition threshold class: MT (Missed threshold of 50% inhibition at 10 μM concentration)
[14]
  Binding, NET: inhibition threshold class: MT (Missed threshold of 50% inhibition at 10 μM concentration)
[15]
  Binding, DAT: inhibition threshold class: MT (Missed threshold of 50% inhibition at 10 μM concentration)
[1]
  cAMP Hill: 1.3± 0.2
  cAMP pEC50: 6.9±0.3
[1]; normalized to maximal serotonin effect
  cAMP Emax %: 82.8 ± 2.6%
[1]; read-out: cAMP EC50
  EC50: 126 nM
[2]; agonist mode, Tango
  β-arrestin Emax %: 78.7 ± 5.7%
  β-arrestin Hill: 1.2 ± 0.1
  β-arrestin pEC50: 8.4 ± 0.1
[2]; read-out: β-arrestin EC50, agonist mode, Tango
  EC50: 3.98 nM
[2]; relative to 5-HT
  Times higher activity than 5-HT in the β-arrestin pathway: over 31 times
[20]
  Racemization of separated enantiomers: No racemization

## O=C1c2ccc(Cl)cc2CC1CCN1CCc2ccccc2C1 (stereo not drawn) [Compound 1c, 5-chloro-2-(2-(3,4-dihydroisoquinolin-2(1H)-yl)ethyl)-2,3-dihydro-1H-inden-1-one]
[20]
  Racemization of separated enantiomers: racemizes readily; also recorded: quickly reverted to the racemic mixture in a matter of hours
[21]
  Binding, SERT: inhibition threshold class: MT (Missed threshold of 50% inhibition at 10 μM concentration)
